From ChEMBL document CHEMBL1123837, “1-Amino-substituted 4-methyl-5H-pyrido[3',4':4,5]pyrrolo[3,2-c]pyridines: a new class of antineoplastic agents” (J Med Chem, 1987)
Calls of active or inactive are those of the source. The calls are words filed in the database; no cut-off is given here.

Experiments:
Calf thymus DNA = test: Binding affinity for DNA by ethidium bromide displacement assay; type: nucleic-acid assay; conditions: Bos taurus
How it was run: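 Competitive ethidium bromide displacement with calf thymus DNA at 10 µg/mL in 20 mM Na phosphate buffer, 0.1 M NaCl, 1 mM EDTA, pH 7.4. The apparent DNA affinity constant is given in 10^6 M^-1 ± standard deviation, from 6 values across two independent experiments.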

Mus musculus [1] = test: In vivo antitumor activity was determined against P388 leukemia cells expressed as treated/control at the dose of (1.25-40)mg/kg; IA = Inactive; type: functional, organism-based
How it was run: (§1)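 Following NCI protocols, 10^6 viable P388 leukemia cells were inoculated ip on day 0 into male or female CDF1 hybrid mice, 10 per test group. Compounds in distilled water were given ip (0.1 mL/10 g body weight) at various doses on days 1–5. T/C = median survival day of treated / median survival day of negative controls × 100.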

L1210 = test: In vitro cytotoxicity against L1210 cells was determined after 48 hours of incubation; type: functional, Mus musculus; conditions: Mus musculus, L1210, 48 h; read-out: ID50 (the source's name)
How it was run: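 Exponentially growing L1210 cells were cultured in RPMI 1640 with 2 mM glutamine, penicillin/streptomycin and 10% fetal calf serum, under 5% CO2 at 37 °C. Drugs dissolved in distilled water were added to cells at 0.8 × 10^5 cells/mL for 48 h, then cells were counted. ID50 was estimated by regression of dose-response data, as the mean of two values from two independent experiments.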

Mus musculus [2] = test: In vivo antitumor activity was determined against P388 leukemia cells expressed as treated/control at the dose of (1.25-80)mg/kg; IA = Inactive; type: functional, organism-based; how it was run: as §1
Mus musculus [3] = test: In vivo antitumor activity was determined against P388 leukemia cells expressed as treated/control at the dose of 40 mg/kg; T = toxic at this dose; type: organism-based; set-up: dose 40 mg/kg; how it was run: as §1
Mus musculus [4] = test: In vivo antitumor activity was determined against P388 leukemia cells expressed as treated/control at the dose of (2.5-20)mg/kg; IA = Inactive; type: functional, organism-based; how it was run: as §1
Mus musculus [5] = test: In vivo antitumor activity was determined against P388 leukemia cells expressed as treated/control at the dose of 10 mg/kg; type: functional; how it was run: as §1
Mus musculus [6] = test: In vivo antitumor activity was determined against P388 leukemia cells expressed as treated/control at the dose of 80 mg/kg; type: functional; how it was run: as §1
Mus musculus [7] = test: In vivo antitumor activity was determined against P388 leukemia cells expressed as treated/control at the dose of 20 mg/kg; type: functional; how it was run: as §1
Mus musculus [8] = test: In vivo antitumor activity was determined against P388 leukemia cells expressed as treated/control at the dose of 40 mg/kg; type: functional; how it was run: as §1
Mus musculus [9] = test: In vivo antitumor activity was determined against P388 leukemia cells expressed as treated/control at the dosae of (2.5-40)mg/kg; IA = Inactive; type: functional, organism-based; how it was run: as §1
Mus musculus [10] = test: In vivo antitumor activity was determined against P388 leukemia cells expressed as treated/control at the dose of (5-60)mg/kg; IA = Inactive; type: functional, organism-based; how it was run: as §1
Mus musculus [11] = test: In vivo antitumor activity was determined against P388 leukemia cells expressed as treated/control at the dose of (0.30-60)mg/kg; IA = Inactive; type: functional, organism-based; how it was run: as §1
Mus musculus [12] = test: In vivo antitumor activity was determined against P388 leukemia cells expressed as treated/control at the dose of (2.5-40)mg/kg; IA = Inactive; type: functional, organism-based; how it was run: as §1
Mus musculus [13] = test: In vivo antitumor activity was determined against P388 leukemia cells expressed as treated/control at the dose of 80 mg/kg;T = toxic at this dose; type: organism-based; set-up: dose 80 mg/kg; how it was run: as §1
Mus musculus [14] = test: In vivo antitumor activity was determined against P388 leukemia cells expressed as treated/control at the dose of (2.5-20)mg/kg(nontoxic at highest dose tested.); IA = Inactive; type: functional, organism-based; how it was run: as §1
Mus musculus [15] = test: In vivo antitumor activity was determined against P388 leukemia cells expressed as treated/control at the dose of (80)mg/kg;T = toxic at this dose; type: functional, organism-based; how it was run: as §1

Compound	K aff (Calf thymus DNA) [M⁻¹]	IC50 (L1210) [µM]	other results
Cc1c[nH]c(NCCCN2CCOCC2)c2c3cnccc3nc1-2	20000	19.2	T/C (Mus musculus [1]): inactive
CCN(CC)CCNc1[nH]cc(C)c2nc3ccncc3c1-2	12000	19.5	T/C (Mus musculus [3]): Toxic; T/C (Mus musculus [4]): inactive
CCNCCCNc1ncc(C)c2c1c1cnccc1n2C	50000	3.8	T/C (Mus musculus [5]): 127; T/C (Mus musculus [6]): 149; T/C (Mus musculus [7]): 145; T/C (Mus musculus [8]): 138
CCN(CC)CCCN(C)c1[nH]cc(C)c2nc3ccncc3c1-2	6000	224	T/C (Mus musculus [11]): inactive

Second part, led by results:

K aff (Calf thymus DNA) [M⁻¹]	Compound	IC50 (L1210) [µM]	other results
27000	Cc1c[nH]c(NCCCN2CCN(C)CC2)c2c3cnccc3nc1-2	59	T/C (Mus musculus [2]): inactive
2000	CCN(CC)CCCNc1ncc(C)c2c1c1cnccc1n2Cc1ccccc1	6.4	T/C (Mus musculus [9]): inactive
20000	CN(C)CCCNc1nccc2c1c1cnccc1n2C	1.2	T/C (Mus musculus [10]): inactive
25000	CCNCCCNc1[nH]cc(C)c2nc3ccncc3c1-2	17.4	T/C (Mus musculus [12]): inactive; T/C (Mus musculus [13]): Toxic
16000	CCCN(CCC)CCCNc1ncc(C)c2c1c1cnccc1n2C	8.6	T/C (Mus musculus [14]): inactive
3000	CCN(CC)CCCN(C)c1ncc(C)c2c1c1cnccc1n2C	52	T/C (Mus musculus [15]): Toxic; T/C (Mus musculus [1]): inactive
